# VLA-4 inh – inhibition in a human VLA-4 binding assay; P13612; VLA-4 expressing cells, ligand binding flow cytometry; inhibition, % (about 7 µM as worked out from the volumes in the protocol); actives 0.2% (n = 330,000); AID 2557; in the data active = inhibition above about 50%
# CHT block – inhibitors of human choline transporter CHT. CHT-expressing cells, membrane potential dye, choline response; stronger effect = lower value. B-score at 10 µM. actives 0.86% (n = 310,000). AID 488975;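 active = B-score over 3 SD under the library average, and starting fluorescence ratio not unusually high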;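 also: choline stimulus applied at its EC90 after an EC20 pre-addition; B-score computed on integrated fluorescence ratio after choline addition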
# Target sequence (Q9GZV3 whole entry, looked up): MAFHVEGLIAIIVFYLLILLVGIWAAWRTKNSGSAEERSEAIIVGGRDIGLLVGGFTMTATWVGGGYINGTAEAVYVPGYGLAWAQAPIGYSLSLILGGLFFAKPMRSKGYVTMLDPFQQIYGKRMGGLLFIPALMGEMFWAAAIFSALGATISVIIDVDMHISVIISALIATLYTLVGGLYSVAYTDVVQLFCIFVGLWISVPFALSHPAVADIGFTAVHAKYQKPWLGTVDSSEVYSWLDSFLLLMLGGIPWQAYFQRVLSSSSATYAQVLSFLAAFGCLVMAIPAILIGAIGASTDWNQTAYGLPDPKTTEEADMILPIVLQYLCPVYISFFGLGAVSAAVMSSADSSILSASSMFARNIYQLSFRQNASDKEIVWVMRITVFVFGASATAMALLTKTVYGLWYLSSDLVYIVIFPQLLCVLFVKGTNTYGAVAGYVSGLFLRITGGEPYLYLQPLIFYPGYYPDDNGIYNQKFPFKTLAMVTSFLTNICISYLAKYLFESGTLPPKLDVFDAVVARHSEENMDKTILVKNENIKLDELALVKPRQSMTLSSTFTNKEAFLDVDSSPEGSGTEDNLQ
# CHT allo act – allosteric activators of human choline transporter CHT | Q9GZV3 | CHT-expressing cells, membrane potential dye, choline EC20; stronger effect = higher value; LV-AA mutant CHT in HEK293 cells | B-score at 10 µM | actives 0.49% (n = 310,000) | AID 488977;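 active = initial fluorescence not abnormally high and integrated response B-score, plate-corrected, over 3 SD above library mean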
# T cell HTS – modulates CD8 T cell binding to vesicles; response (vesicle binding), % at 7 µM; 2C CD8+ T cell-vesicle binding, flow cytometry; stronger effect = lower value; actives 0.068% (n = 330,000); AID 2052;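 active = response, share of CD8 T cells binding vesicles, and their 90th percentile fluorescence all below set limits, cut at about 80% in these data, passing the limit was not always enough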;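 also: values below 100% mean blocked vesicle binding to the CD8+ T cells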
#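 material = purified 2C TCR transgenic mouse naive CD8+ T cells | controls = Unloaded micro-vesicles (low), QL9 vesicles with 0.7% DMSO (high) | detection = cytometric PE anti-B7-1 and Alexa647 anti-CD8 signals after 1% paraformaldehyde fixation | incubation = binding step 1.5 h, 37 °C, antibody labelling 20 min, ice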
# CHT activ conf – confirmation of human choline transporter (CHT) activators; activation, % at 10 µM; CHT-expressing cells, membrane potential dye fluorescence (FDSS); % of choline EC20–EC90 response window; HEK293 expressing CHT LV-AA mutant; choline added at its EC20; shares compounds with CHT allo act; actives 91% (n = 2,500); AID 504833;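 active = primary screen active, with duplicate mean activation above negative control mean plus 3 SD, cut at about 11% in these data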
# HEK293 MP dye – activity in parental HEK293 cells lacking CHT; ratio readout change at 10 µM, hits read low; actives 62% (n = 2,500); shares compounds with CHT allo act; AID 623908; membrane potential dye fluorescence (FDSS); measured after EC20 choline addition;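 active = duplicate-averaged ratio beyond 3 SD from buffer wells, up or down, though filed actives are nearly all decreases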
# Numbers without * were called inactive; i = inactive; nt = no result given. This is a sample that favours compounds with a hit; in the whole collection about 1.5% have one here.
SMILES,VLA-4 inh,CHT block,CHT allo act,T cell HTS,CHT activ conf,HEK293 MP dye
COc1ccc2nc(N3CCCC(C(=O)NCCc4ccc(OC)c(OC)c4)C3)sc2c1 (centres undefined),13,i,i,281,nt,nt
c1ccc(Cc2nnc3sc(-c4cccs4)nn23)cc1,4,i,i,408,nt,nt
O=C(CCCN1C(=O)c2cccc3cccc(c23)C1=O)N1CCN(c2ccccn2)CC1,28,i,i,0,nt,nt
O=c1oc2ccccc2c(N2CCC(c3ccccc3)CC2)c1[N+](=O)[O-],7,i,i,230,5,i
CCOC(=O)C1(Cc2ccccc2C(F)(F)F)CCN(Cc2ccon2)CC1,1,i,7*,117,20*,i
Cc1ccc(-c2ccc(=O)n(Cc3c(F)cccc3Cl)n2)cc1,-3,i,i,163,nt,nt
COc1ccc(CNC(=O)c2ccccc2SCC(=O)NCc2ccco2)cc1,0,nt,nt,157,nt,nt
c1ccc(-c2nc(N3CCOCC3)c3ccccc3n2)nc1,8,i,10*,392,69*,-83*
O=C(N/N=C/c1cccc(OC(=O)c2cccc(Br)c2)c1)c1ccncc1,-4,i,i,400,nt,nt
Cn1c(=O)c2c(nc(CN3CCN(c4cccc(Cl)c4)CC3)n2CCc2ccccc2)n(C)c1=O,-1,i,9.3*,394,24*,i
CCN1C(=NCc2cccc(Cl)c2)N[C@@H](c2cccc(F)c2)C(C(=O)OC)=C1C,27,i,i,435,1,i
Cc1cc(NC(=O)CCC(=O)N(Cc2ccco2)C2(C(=O)NC3CCCCC3)CCCC(C)C2)no1 (centres undefined),12,i,i,204,19*,i
NC(=O)CN1CCN(CCN2C(=O)c3cccc4cccc(c34)C2=O)CC1,0,i,i,480,43*,-33*
O=C(CN1C(=O)NC2(CCCC2)C1=O)NCCc1ccc(F)cc1,-3,nt,nt,551,nt,nt
N=C(N)SCCc1cccc(CCSC(=N)N)c1,5,i,9*,536,43*,-46*
CC(C)(C)c1nnc(NC(=O)Nc2ccc(Cl)cc2)s1,-3,i,i,275,nt,nt
COc1ccc(-c2nnc(-c3cccnc3)o2)cc1OC,2,i,7.5*,226,31*,-32*
COc1cc2c(cc1OC)C(SC)=NC(C)(C)C2,31,i,i,210,53*,-44*
COc1ccc(/C=N/N(C)C2=NCCN2)c(OC)c1OC,26,i,7*,475,48*,-30*
COCc1ccc(C(=O)N(C)C2CCCN(Cc3ccccc3F)C2)o1 (centres undefined),-6,i,i,0,nt,nt
Nc1sc(-c2ccccc2)n[n+]1Cc1cccc2cccnc12,2,i,7.8*,268,12*,i
Cc1ccc(NC(=S)Nn2cnnc2)c(C)c1,0,i,i,324,nt,nt
CCN(CC)CCCNc1nc2ccccc2[nH]1,0,i,7.8*,i,35*,-34*
COC(=O)c1cc(C(=O)N2CCN(c3cccc(Cl)c3)CC2)cc([N+](=O)[O-])c1,15,i,7.6*,221,33*,i
COc1ccc(N(Cc2ccccc2)S(=O)(=O)c2cc(C(=O)O)ccc2Cl)cc1,4,i,i,207,nt,nt
SMILES,VLA-4 inh,CHT block,CHT allo act,T cell HTS,CHT activ conf,HEK293 MP dye
CC(C)CCNC(=O)/C=C/c1ccc(Br)cc1,10,i,i,252,25*,i
O=C(CN1C(=O)CCC1=O)Nc1nc(-c2nc3ccccc3s2)cs1,10,i,i,666,18*,i
O=C(O)c1cccc(OS(=O)(=O)c2cc(Br)ccc2Br)c1,9,nt,nt,300,nt,nt
O=C(C1CCN(S(=O)(=O)c2cnc[nH]2)CC1)N(CCc1ccccc1)Cc1ccccc1,5,i,i,301,nt,nt
OCCNCc1cccc(Br)c1,6,i,i,251,nt,nt
O=[N+]([O-])c1ccc(/C=C/C2=NN(c3ccccc3)C(c3ccco3)C2)cc1 (centres undefined),i,i,15*,616,51*,i
CCc1ccc(-n2c(C)cc(/C=N/NC(=O)c3ccncc3)c2C)cc1,-7,i,i,223,nt,nt
CC1(C)CC(N2CCCC2)=CC(=[N+]2CCCC2)C1,-4,i,8.6*,100,58*,-34*
CN(CC(=O)NCC(=O)Nc1ccc(F)c(F)c1F)C1CCS(=O)(=O)C1 (centres undefined),0,nt,nt,335,nt,nt
CC[n+]1c(C)sc2cc(C)ccc21,4,i,i,134,68*,-58*
Cc1ccsc1/C=N/NC(=O)c1c[nH]c2ccccc12,-4,i,i,277,nt,nt
Cc1nc2cc(NC(=O)N3CCC(c4ccccc4)C3)ccc2n1C (centres undefined),2,i,i,359,nt,nt
CC(C)CC(=O)Nc1ccc2ccccc2c1,12,i,i,873,nt,nt
CC(C)C(=O)N1CCN(c2cc(N3CCN(C)CC3)c(F)cc2[N+](=O)[O-])CC1,8,i,7.9*,478,45*,-49*
Cn1c(NNC(=O)C(c2ccccc2)c2ccccc2)cc(=O)n(C)c1=O,3,i,i,113,nt,nt
Cc1cc(NC(=O)Cn2c(=O)oc3ccc(Cl)cc32)no1,7,i,i,180,nt,nt
COc1ccccc1N1CCN(C2=Nc3cccc4cccc2c34)CC1,1,i,i,277,39*,-58*
CN(Cc1cccnc1)C(=O)c1cc(COc2ccc3c(c2)CCCC3)on1,-3,i,i,206,2,i
CCN1CCCC1CNC(=O)CSc1cc(=O)n(C)c2cc(Cl)ccc12 (centres undefined),23,i,i,254,50*,-34*
O=C(CCCCCNC(=O)N1CCn2c1nc1ccccc12)NCc1ccc(F)cc1,-1,i,i,325,nt,nt
O=C(CSc1nc2ccccc2[nH]1)NCc1ccc2c(c1)OCO2,0,i,i,190,nt,nt
Cn1cc([C@@H]2C[C@H]3CN(Cc4cccc(Cl)c4)C(=O)[C@]34CCCN24)c(-c2ccccc2)n1,11,i,i,123,19*,i
CCOc1ccccc1N1CCN(C(=O)c2c(-c3c(F)cccc3Cl)noc2C)CC1,1,i,i,218,nt,nt
COc1ccc(-c2c3c(=O)n(C)c(=O)n(C)c3cn2C2CCCCC2)cc1,19,i,6.8*,270,23*,i
Cc1ccc(Cl)cc1NC(=O)NCc1cccnc1,10,i,i,369,nt,nt

# Screening results as filed in PubChem.
